Source: PubChem BioAssay
B2AR ag: human beta-2 adrenergic receptor agonism by FAP; P07550; Am2.2-beta2AR cells, FAP receptor internalization, flow cytometry; response, % (test concentration not listed); hit rate 0.43% among 340,000;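 active means response above a set limit, near 3 SD of response in nonfluorescent compounds, cut at about 42% in these data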
Target sequence (P07550 whole entry, looked up): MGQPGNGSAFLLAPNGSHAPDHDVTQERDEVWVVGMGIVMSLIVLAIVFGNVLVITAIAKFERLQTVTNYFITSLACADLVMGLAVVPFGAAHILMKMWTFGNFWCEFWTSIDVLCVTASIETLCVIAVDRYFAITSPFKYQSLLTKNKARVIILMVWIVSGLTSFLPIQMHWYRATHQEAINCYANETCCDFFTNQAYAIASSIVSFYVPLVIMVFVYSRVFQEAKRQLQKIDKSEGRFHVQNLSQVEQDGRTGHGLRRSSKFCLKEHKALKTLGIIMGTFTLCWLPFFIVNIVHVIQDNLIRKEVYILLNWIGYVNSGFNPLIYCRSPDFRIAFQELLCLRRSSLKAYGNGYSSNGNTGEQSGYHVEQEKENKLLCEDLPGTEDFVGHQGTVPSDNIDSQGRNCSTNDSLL
SENP1 FRET inh: inhibitors of human SENP1 SUMO protease catalytic domain; Q9P0U3; recombinant SENP1 catalytic domain, CyPet-SUMO1-YPet FRET cleavage; inhibition, % at 10 µM; hit rate 0.21% among 360,000;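 active means inhibition at least 30% at 10 µM, raw YFP signal under a set limit, fluorescence ratio 0.5 to 1.5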
Target sequence (Q9P0U3 419-644 limits assumed): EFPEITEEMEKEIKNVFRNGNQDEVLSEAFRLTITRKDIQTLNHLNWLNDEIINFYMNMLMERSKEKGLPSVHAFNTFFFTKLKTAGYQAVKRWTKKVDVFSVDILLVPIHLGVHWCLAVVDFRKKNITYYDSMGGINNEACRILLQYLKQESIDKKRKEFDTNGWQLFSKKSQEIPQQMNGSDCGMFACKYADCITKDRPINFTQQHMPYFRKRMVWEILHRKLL
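system = hSENP1 catalytic domain, recombinant | reagent = SFCypet-SUMO1-SFYpet substrate at 25 nM | doses = one dose per compound, 10 µM, 0.5% DMSO | incubation = enzyme reaction for 50 min at room temperature, dark | measured by = FRET, CFP and YFP emission | controls = no-enzyme low, enzyme-DMSO high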
GRK2 inh: inhibitors of human GRK2 displacing RNA aptamer | bead flow cytometry, FAM-aptamer displacement from GRK2 | P25098 | AID 488847 | inhibition of aptamer binding, % at 10 µM | hit rate 0.59% among 330,000;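 active means inhibition of aptamer binding above 40%, roughly 3 SD of noise, on plates passing a quality check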;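 further: median bead fluorescence of bound FAM aptamer so fluorescent compounds give negative values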
NadD inh: blocks S. aureus nicotinate mononucleotide adenylyltransferase; purified NadD enzyme, colorimetric absorbance read-out; inhibition, % at 20 µM; hit rate 0.78% among 360,000; AID 602399; in the data active means inhibition above about 26%
ABHD5 PLIN5 PPI: inhibitors of human ABHD5-perilipin-5 interaction. AID 602281. hit rate 0.78% among 360,000. inhibition, % at 4 µM. Split G. princeps luciferase complementation, luminescence, 4 h;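 active means inhibition above the mean inhibition across every tested compound plus 3 SD, cut at about 22% in these data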
GRK2 CP1: confirmation of human GRK2 inhibitors displacing RNA aptamer; aptamer displacement, % at 10 µM; shares compounds with GRK2 inh; bead-bound GRK2, FAM-aptamer displacement, flow cytometry; hit rate 4% among 2,000;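 active means aptamer displacement above 40%, near three times the noise of non-fluorescent compounds, on plates passing quality checks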;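 further: negative values mostly reflect intrinsic compound fluorescence rather than true enhancement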
Aptamer quench: quenches fluorescent RNA aptamer, GRK2 hit artifact; shares compounds with GRK2 inh; Fluorescent RNA aptamer beads, quenching, flow cytometry; active compounds read high; fluorescence change (kMESF span), kMESF (test concentration not listed); 110 tested, under 10 active; AID 504521;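 active means compounds whose bead fluorescence drops by more than 37 kMESF across the dose range, marking them as dye quenchers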
FAM quench CP1: quenches fluorescent RNA aptamer, GRK2 hit artifact; 2,000 tested, under 10 active; Carboxyfluorescein RNA aptamer on beads, flow cytometry quenching; active compounds read low; fluorescence response (% of DMSO), % at 10 µM; AID 504580; shares compounds with GRK2 inh;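 active means compounds that quench the bead-bound fluorescent RNA probe, cutting fluorescence to under half of the solvent control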;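 further: counterscreen run without GRK2 so only probe quenching by compound is measured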
GRK2 CP2: human GRK2 inhibition confirmation, cherry pick 2 | inhibition of aptamer binding, % at 10 µM | 360 tested, under 10 active | AID 504782 | shares compounds with GRK2 inh | bead-bound GRK2, FAM-aptamer displacement, flow cytometry;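 active means inhibition of aptamer binding above 40%, about triple the noise seen with nonglowing compounds, on plates passing quality control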;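 further: negative values mostly come from compounds that fluoresce themselves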
Aptamer quench3: counter-screen for GRK2 aptamer inhibitors: fluorescent aptamer quenchers; Streptavidin beads, FAM-RNA aptamer fluorescence quenching, flow cytometry; shares compounds with GRK2 inh; change in fluorescence (kMESF span), kMESF (no concentration beside the values); 25 tested, under 10 active;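 active means compounds quenching the bead-bound labeled aptamer, with fluorescence dropping by more than 37 kMESF over the dose range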
FAM quench CP2: aptamer fluorescence quenching in GRK2 counter-screen. 360 tested, under 10 active. shares compounds with GRK2 inh. carboxyfluorescein RNA aptamer beads, flow cytometry quenching; active compounds read low. fluorescence response vs DMSO, % at 10 µM;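 active means response vs DMSO under 50%, meaning signal dropped by over half, treated as fluorescence quencher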;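 further: labelled aptamer on streptavidin beads without GRK2 as a quench counter-screen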
FAM quench DR: counter-screen for GRK2 aptamer binding inhibitors: aptamer fluorescence quenching; shares compounds with GRK2 inh; Bead-bound FAM RNA aptamer fluorescence quenching, flow cytometry; active compounds read low; fluorescence ratio to DMSO, % at 11.1 µM; 35 tested, under 10 active;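 active means compounds that dim the fluorescent label, raw bead signal shifting by over 33 units between lowest and highest dose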
A number is an active result; n = inactive; x = not tested or not shown. The list is not random: actives were taken first. Their share in the collection is about 2.5%.

SMILES	B2AR ag	SENP1 FRET inh	GRK2 inh	NadD inh	ABHD5 PLIN5 PPI	GRK2 CP1	FAM quench CP1	others
O=C(O)c1cccc2cc(-c3ccccc3)oc(=O)c12	n	n	n	n	n	n	n
O=C(O)CC/C(=N/NC(=O)CNC(=O)C(c1ccccc1)c1ccccc1)c1ccccc1	n	n	90.0	n	n	n	n
CN(CCOc1ccc(Cl)cc1)C(=O)c1cc([N+](=O)[O-])ccc1N1CCOCC1	n	n	n	n	n	x	x
Cc1cccc(C)c1-n1nnnc1C1(C)CCC(=O)N1CCCn1ccnc1 (centres undefined)	x	n	x	n	n	x	x
O=C(COc1cccnc1[N+](=O)[O-])NC1CCS(=O)(=O)C1 (centres undefined)	n	n	70	n	n	x	x	GRK2 CP2=n;FAM quench CP2=n
NC(=O)C1CCN(CC(=O)N2c3ccccc3CCc3ccccc32)CC1	n	n	n	n	n	n	n
O=C(NC1CCCCC1)C1c2ccccc2OCC(=O)N1CC(F)(F)F (centres undefined)	x	n	x	n	n	x	x
CN(CC(=O)Nc1ccccc1Br)C(=O)CN1CCN(Cc2ccc(Cl)cc2)CC1	n	n	n	n	n	x	x
O=C(CNC(=O)c1ccc(Cl)cc1Cl)OCC(=O)N1CCCC1	n	n	56.0	n	n	n	n
CC1Sc2ccc(S(=O)(=O)CCC(=O)NC(C)c3ccccc3)cc2NC1=O (centres undefined)	n	n	n	n	n	x	x	GRK2 CP2=n;FAM quench CP2=n
O=C(CCS(=O)(=O)c1ccc(Br)cc1)Nc1cc(F)ccc1F	n	n	82.0	n	n	x	x	GRK2 CP2=n;Aptamer quench3=n;FAM quench CP2=n;FAM quench DR=n
CC(=O)c1cnc(N(C)C)s1	n	n	n	n	n	x	x
CCCCn1c(=N)n(CC(=O)c2ccc([N+](=O)[O-])cc2)c2ccccc21	x	x	n	x	x	x	x
O=C(Cc1ccccc1)Nc1ccc(NC(=O)c2ccccc2)nc1	n	n	41.0	n	n	x	x	GRK2 CP2=n;FAM quench CP2=n
Cc1c(NC(=O)OC(C)C)sc(=S)n1C	n	n	n	n	n	n	n
CCc1ccccc1NC(=O)CCS(=O)(=O)c1ccc(Br)cc1	n	n	57.0	n	n	n	n	Aptamer quench=n;Aptamer quench3=n;FAM quench DR=n
CCc1ccc(S(=O)(=O)Nc2cccc(-c3ccc4nnc(C)n4n3)c2)s1	n	n	n	n	n	x	x
COc1ccc([N+](=O)[O-])cc1NC(=O)CCS(=O)(=O)c1ccc(Br)cc1	n	n	54.0	n	n	n	n	Aptamer quench=n;Aptamer quench3=n;FAM quench DR=n
CCc1nnc(NC(=O)CCS(=O)(=O)c2ccccc2)s1	n	n	n	n	n	n	n
Cc1cc(OCC(=O)N2CCN(c3cccc(Cl)c3)CC2)c2c(C)c(C)c(=O)oc2c1	n	n	55.0	n	n	n	n
O=C(NNC(=O)C1CCN(c2ncccn2)CC1)c1ccc(F)cc1	n	n	n	n	n	x	x
Cc1ccc(N(C(=O)c2csnn2)C(C(=O)NC2CCCCC2)c2ccncc2)c(C)c1 (centres undefined)	n	n	n	n	n	x	x
CCCOc1ccc(N2CC(C(=O)Nc3ccccc3C(=O)NC)CC2=O)cc1 (centres undefined)	n	n	47	n	n	n	n
O=C(NCCCN1CCOCC1)/C(=C/c1ccc(-c2cccc([N+](=O)[O-])c2)o1)NC(=O)c1ccccc1	x	n	x	n	n	x	x
CN(C(=O)c1cccc(Nc2ccc(-c3ccc4c(c3)OCCO4)nn2)c1)C1CCCCC1	n	n	n	n	n	n	n
SMILES	B2AR ag	SENP1 FRET inh	GRK2 inh	NadD inh	ABHD5 PLIN5 PPI	GRK2 CP1	FAM quench CP1	others
COc1ccc(Cl)cc1C(=O)NCCN(C)C	n	n	n	n	n	x	x
CCCCNC(=O)c1ccc(CS(=O)(=O)c2cccc(C(F)(F)F)c2)o1	n	n	n	n	n	x	x
CCC(=O)Nc1ccc(C(=O)c2ccccc2)cc1	n	n	n	n	n	x	x
N#CC1=C2SCN(Cc3ccco3)CN2C(=O)CC1c1c(F)cccc1Cl (centres undefined)	n	n	88	n	n	n	n
O=C(NCc1ccco1)c1nn2c(C(F)(F)F)cc(-c3cccs3)nc2c1Cl	n	n	n	n	n	x	x
CC(=O)NN1CCc2cc3ccc(C)cc3nc21	n	n	90.0	n	n	n	n
S=c1nc2ccccc2c2nc(-c3ccccc3Cl)[nH]n12	n	n	n	n	n	x	x
CCNc1nc(NCC)n2c(SCC(=O)Nc3ccc(C)c(C)c3)nnc2n1	n	n	78	n	n	57	n	Aptamer quench=n
CCCCc1nnc(NC(=O)CCS(=O)(=O)c2ccc(C)cc2)s1	n	n	n	n	n	n	n
FC(F)(F)c1cc(-c2ccccc2)nc(-n2cc(Cl)cn2)n1	n	n	n	n	n	x	x
CN(C)c1cccc(C(=O)OCc2cc(=O)oc3cc(O)ccc23)c1	n	n	54	n	n	55	n	Aptamer quench=n
O=C(N/N=C/C=C/c1ccccc1[N+](=O)[O-])c1ccncc1	n	n	n	n	n	x	x
COc1ccc(S(=O)(=O)CCC(=O)Nc2ccc(OC)cc2OC)cc1	n	n	n	n	n	x	x	GRK2 CP2=n;FAM quench CP2=n
CCCCCC(=O)N1CC2(CC(c3cccc(NC(=O)[C@@H]4CCC(=O)N4)c3)=NO2)C[C@@H]1C(N)=O (some centres undefined)	n	n	n	n	n	x	x	GRK2 CP2=n;FAM quench CP2=n
COc1ccc(NC(=O)c2cccc(-c3ccc(O)cc3)c2)cn1	n	n	n	n	n	x	x
